Results taken from ChEMBL document CHEMBL3525963, “Tissue distribution and elimination of [14C]apixaban in rats” (Drug Metab Dispos, 2011).

Key:
Format in all cases: ADME, organism-based
Design in all cases: dose 5 mg/kg, dosed compound name [14C]-apixaban, route oral
Details in all cases: in vivo
Rattus norvegicus [1] = test: Biodistribution in female Sprague-Dawley rat kidney cortex at 5 mg/kg, po administered as single dose measured after 8 hrs
In short: (§1)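 [14C]apixaban (20 μCi/mL in dosing solution) in 0.5% Tween 80 in Labrafil given by oral gavage to fasted female rats, 206-213 g, at 100 μCi/kg. One rat per time point was euthanized and snap-frozen. Sagittal 40 µm whole-body sections were read by QWBA phosphor imaging against [14C]glucose standards. Results are in µg eq apixaban/g, with LLOQ 0.037 μg eq/g.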

Brain [2] = test: Biodistribution in pregnant Sprague-Dawley rat brain at 5 mg/kg, po administered as single dose measured after 4 hrs
Heart [3] = test: Biodistribution in female Sprague-Dawley rat heart at 5 mg/kg, po administered as single dose measured after 72 hrs
In short: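 Quantitative whole-body autoradiography was run after a single 5 mg/kg (100 μCi/kg) oral gavage to fasted female or pregnant SD rats, one rat per time point. Carcasses were frozen in hexane/dry ice, and 40 µm sagittal sections were dried at −20°C for at least 48 h. Sections were exposed to a phosphor plate alongside [14C]glucose standards (0.001–6.5 µCi/g). Results are µg eq/g, with LLOQ 0.037 µg eq/g.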

Rattus norvegicus [4] = test: Biodistribution in fetal blood of pregnant Sprague-Dawley rat at 5 mg/kg, po administered as single dose measured after 0.5 hrs
In short: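 Pregnant rats, 270-319 g and fasted overnight, received [14C]apixaban by oral gavage at 100 μCi/kg in 0.5% Tween 80/Labrafil. One dam per time point was euthanized and frozen in hexane/dry ice. Fetal tissue radioactivity was measured by QWBA on 40 µm sagittal sections calibrated with [14C]glucose standards. Values are in µg eq/g, with LLOQ 0.037 μg eq/g.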

Pancreas [5] = test: Biodistribution in female Sprague-Dawley rat pancreas at 5 mg/kg, po administered as single dose measured after 4 hrs
In short: (§2)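 [¹⁴C]Apixaban given by oral gavage at 5 mg/kg (100 μCi/kg) in 0.5% Tween 80 in Labrafil (1.0 mg/mL dosing solution) to rats fasted overnight through 4 h post-dose. One rat per time point; carcass frozen in hexane/dry ice. Quantitative whole-body autoradiography used 40 µm sagittal sections and a phosphor imaging plate calibrated with [¹⁴C]glucose standards (0.001–6.5 μCi/g). Read-out in µg eq apixaban/g; LLOQ 0.037 μg eq/g.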

Rattus norvegicus [6] = test: Biodistribution in female Sprague-Dawley rat bone marrow at 5 mg/kg, po administered as single dose measured after 1 hr; in short: as §1
Heart [7] = test: Biodistribution in pregnant Sprague-Dawley rat heart at 5 mg/kg, po administered as single dose measured after 48 hrs
In short: (§3)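 Fasted pregnant SD rats (n=6, 270-319 g) each received one oral gavage dose of [14C]apixaban, 5 mg/kg (100 μCi/kg), in 0.5% Tween 80/Labrafil. One rat was killed at each of 0.5, 1, 4, 8, 24 and 48 h. Carcasses were frozen in hexane/dry ice, cut into 40 µm sagittal sections, exposed to phosphor plates and quantified against [14C]glucose standards as µg eq/g. LLOQ was 0.037 µg eq/g.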

Brain [8] = test: Biodistribution in pregnant Sprague-Dawley rat brain at 5 mg/kg, po administered as single dose measured after 0.5 hrs
Heart [9] = test: Biodistribution in female Sprague-Dawley rat heart at 5 mg/kg, po administered as single dose measured after 1 hr; in short: as §2
Pancreas [10] = test: Biodistribution in male Sprague-Dawley rat pancreas at 5 mg/kg, po administered as single dose measured after 24 hrs
In short: (§4)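 [14C]apixaban (1.0 mg/mL, 20 μCi/mL) in 0.5% Tween 80 in Labrafil, given by oral gavage at 100 μCi/kg to male rats (225-252 g) fasted overnight through 4 h post-dose. One rat per time point. Carcasses frozen in hexane/dry ice and cut into 40 µm sagittal sections. QWBA read on phosphor plates against [14C]glucose standards, reported as µg eq/g. LLOQ 0.037 µg eq/g.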

Spleen [11] = test: Biodistribution in pregnant Sprague-Dawley rat spleen at 5 mg/kg, po administered as single dose measured after 8 hrs
Harderian gland = test: Biodistribution in pregnant Sprague-Dawley rat harderian gland at 5 mg/kg, po administered as single dose measured after 24 hrs; in short: as §3
Spleen [12] = test: Biodistribution in male Sprague-Dawley rat spleen at 5 mg/kg, po administered as single dose measured after 24 hrs
In short: (§5)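 Fasted male SD rats (225-252 g) each received one oral gavage dose of [14C]apixaban, 5 mg/kg (100 μCi/kg), in 0.5% Tween 80/Labrafil vehicle. One rat was killed per time point, from 0.5 to 168 h. Frozen carcasses were cut into 40 µm sagittal whole-body sections and read by QWBA phosphor imaging against [14C]glucose calibrants. Results are in µg apixaban eq/g; BLQ <0.037 µg eq/g.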

Pancreas [13] = test: Biodistribution in pregnant Sprague-Dawley rat pancreas at 5 mg/kg, po administered as single dose measured after 1 hr
Heart [14] = test: Biodistribution in pregnant Sprague-Dawley rat heart at 5 mg/kg, po administered as single dose measured after 1 hr
Brain [15] = test: Biodistribution in male Sprague-Dawley rat brain at 5 mg/kg, po administered as single dose measured after 0.5 hrs
In short: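 Fasted male SD rats were dosed orally by gavage with a single 5 mg/kg (100 μCi/kg) dose of [14C]apixaban, formulated at 1.0 mg/mL and 20 μCi/mL in 0.5% Tween 80/Labrafil. One rat was euthanized per time point and the carcass frozen and sectioned at 40 µm. Brain was quantified by QWBA against [14C]glucose calibration standards, as µg eq/g (LLOQ 0.037 µg eq/g).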

Muscle tissue [16] = test: Biodistribution in male Sprague-Dawley rat muscle at 5 mg/kg, po administered as single dose measured after 4 hrs; in short: as §4
Muscle tissue [17] = test: Biodistribution in male Sprague-Dawley rat muscle at 5 mg/kg, po administered as single dose measured after 72 hrs; in short: as §5
Rattus norvegicus [18] = test: Biodistribution in pregnant Sprague-Dawley rat amnion at 5 mg/kg, po administered as single dose measured after 8 hrs
Blood = test: AUC (0 to t) in pregnant Sprague-Dawley rat blood at 5 mg/kg, po administered as single dose
Brain [19] = test: Biodistribution in male Sprague-Dawley rat brain at 5 mg/kg, po administered as single dose measured after 8 hrs
Heart [20] = test: Biodistribution in pregnant Sprague-Dawley rat heart at 5 mg/kg, po administered as single dose measured after 8 hrs
Liver [21] = test: Biodistribution in male Sprague-Dawley rat liver at 5 mg/kg, po administered as single dose measured after 0.5 hrs; in short: as §4
Liver [22] = test: Biodistribution in pregnant Sprague-Dawley rat liver at 5 mg/kg, po administered as single dose measured after 48 hrs; in short: as §3
Thymus = test: Biodistribution in pregnant Sprague-Dawley rat thymus at 5 mg/kg, po administered as single dose measured after 0.5 hrs
Rattus norvegicus [23] = test: Biodistribution in male Sprague-Dawley rat kidney cortex at 5 mg/kg, po administered as single dose measured after 8 hrs

Radiolabel recovery (Rattus norvegicus [1]): 0.42 ugequiv/g
Radiolabel recovery (Brain [2]): < 0.037 ugequiv/g
Radiolabel recovery (Heart [3]): Not detected assumed BLQ
Radiolabel recovery (Rattus norvegicus [4]): 0.27 ugequiv/g
Radiolabel recovery (Pancreas [5]): 0.55 ugequiv/g
Radiolabel recovery (Rattus norvegicus [6]): 0.41 ugequiv/g
Radiolabel recovery (Heart [7]): Not detected assumed BLQ
Radiolabel recovery (Brain [8]): 0.05 ugequiv/g
Radiolabel recovery (Heart [9]): 0.54 ugequiv/g
Radiolabel recovery (Pancreas [10]): < 0.037 ugequiv/g
Radiolabel recovery (Spleen [11]): 0.05 ugequiv/g
Radiolabel recovery (Harderian gland): Not detected assumed BLQ
Radiolabel recovery (Spleen [12]): Not detected assumed BLQ
Radiolabel recovery (Pancreas [13]): 0.75 ugequiv/g
Radiolabel recovery (Heart [14]): 0.93 ugequiv/g
Radiolabel recovery (Brain [15]): 0.05 ugequiv/g
Radiolabel recovery (Muscle tissue [16]): 0.27 ugequiv/g
Radiolabel recovery (Muscle tissue [17]): Not detected assumed BLQ
Radiolabel recovery (Rattus norvegicus [18]): 2.12 ugequiv/g
AUCt (Blood): 6980 ngequiv.hr/g
Radiolabel recovery (Brain [19]): < 0.037 ugequiv/g
Radiolabel recovery (Heart [20]): 0.06 ugequiv/g
Radiolabel recovery (Liver [21]): 0.81 ugequiv/g
Radiolabel recovery (Liver [22]): Not detected assumed BLQ
Radiolabel recovery (Thymus): 0.38 ugequiv/g
Radiolabel recovery (Rattus norvegicus [23]): 0.88 ugequiv/g
SMILES: COc1ccc(-n2nc(C(N)=O)c3c2C(=O)N(c2ccc(N4CCCC[14C]4=O)cc2)CC3)cc1
